Assay results as given in ChEMBL document CHEMBL1287774, “Discovery of new azaindole-based PI3Kα inhibitors: apoptotic and antiangiogenic effect on cancer cells” (Bioorg Med Chem Lett, 2010).
pIC50: −log10 of the molar value. Values belong to the compound of their own block, whether it stands above or below them.

How the values were obtained:
[1] = biological target: Phosphatidylinositol 4,5-bisphosphate 3-kinase catalytic subunit alpha isoform (Homo sapiens, UniProt P42336); experiment: Inhibition of PI3Kalpha
Sequence of Phosphatidylinositol 4,5-bisphosphate 3-kinase catalytic subunit alpha isoform (P42336 whole entry, canonical isoform): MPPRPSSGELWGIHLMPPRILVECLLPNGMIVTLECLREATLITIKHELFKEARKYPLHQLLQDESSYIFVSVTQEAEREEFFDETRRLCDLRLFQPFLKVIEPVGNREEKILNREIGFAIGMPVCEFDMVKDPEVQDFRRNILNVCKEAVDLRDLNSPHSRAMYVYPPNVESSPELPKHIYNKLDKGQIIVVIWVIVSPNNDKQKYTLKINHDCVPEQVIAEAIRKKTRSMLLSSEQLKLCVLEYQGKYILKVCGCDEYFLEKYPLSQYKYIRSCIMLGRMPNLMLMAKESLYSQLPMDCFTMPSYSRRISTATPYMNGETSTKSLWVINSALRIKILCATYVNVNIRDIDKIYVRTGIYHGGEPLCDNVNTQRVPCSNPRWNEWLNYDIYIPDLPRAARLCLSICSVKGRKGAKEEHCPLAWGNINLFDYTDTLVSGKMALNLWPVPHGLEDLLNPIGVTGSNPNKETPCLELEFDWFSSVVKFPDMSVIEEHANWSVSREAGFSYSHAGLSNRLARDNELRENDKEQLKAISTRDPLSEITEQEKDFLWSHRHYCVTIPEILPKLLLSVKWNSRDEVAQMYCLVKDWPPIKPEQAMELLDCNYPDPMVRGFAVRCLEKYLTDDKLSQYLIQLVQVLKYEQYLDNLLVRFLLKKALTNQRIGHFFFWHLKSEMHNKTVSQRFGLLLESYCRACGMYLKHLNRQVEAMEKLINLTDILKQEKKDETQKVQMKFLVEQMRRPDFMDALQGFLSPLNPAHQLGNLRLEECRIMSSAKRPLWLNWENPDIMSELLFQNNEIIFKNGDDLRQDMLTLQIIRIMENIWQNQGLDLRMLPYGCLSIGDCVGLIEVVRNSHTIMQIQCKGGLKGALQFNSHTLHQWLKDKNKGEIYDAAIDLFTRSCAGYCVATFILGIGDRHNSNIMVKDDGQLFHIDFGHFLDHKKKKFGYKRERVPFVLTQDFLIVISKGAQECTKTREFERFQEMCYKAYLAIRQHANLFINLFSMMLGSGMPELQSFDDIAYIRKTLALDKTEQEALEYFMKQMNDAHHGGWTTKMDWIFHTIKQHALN

T47D [2] = experiment: Induction of apoptosis in human T47D cells assessed as decrease in viable cells at 50 uM after 24 hrs using annexin-V FITC and PI staining by flow cytometric analysis relative to control; assay type: functional
How it was run: (§1)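 T47D cells treated with various compound concentrations for 24 h, then stained with Annexin V-FITC and PI and analysed by flow cytometry. Early-apoptotic cells are Annexin V-positive/PI-negative. Changes are expressed relative to untreated control.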

T47D [3] = experiment: Antiproliferative activity against human T47D cells by MTT assay; assay type: functional, cell-based
How it was run: (§2)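 Human breast cancer cultures (T47D, SK-BR3, MCF-7) exposed to compound. Cell viability is read by MTT and expressed as growth IC50.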

SK-BR-3 = experiment: Antiproliferative activity against human SKBR3 cells by MTT assay; assay type: functional, cell-based; how it was run: as §2
T47D [4] = experiment: Induction of apoptosis in human T47D cells assessed as decrease in viable cells at 10 uM after 24 hrs using annexin-V FITC and PI staining by flow cytometric analysis relative to control; assay type: functional; how it was run: as §1
T47D [5] = experiment: Induction of apoptosis in human T47D cells assessed as increase in late apoptotic cells at 10 uM after 24 hrs using annexin-V FITC and PI staining by flow cytometric analysis relative to control; assay type: functional; how it was run: as §1
T47D [6] = experiment: Induction of apoptosis in human T47D cells assessed as increase in late apoptotic cells at 1 uM after 24 hrs using annexin-V FITC and PI staining by flow cytometric analysis relative to control; assay type: functional; how it was run: as §1
HUVEC [7] = experiment: Antiangiogenic activity against HUVEC assessed as inhibition of tubular network formation on matrigels beds; assay type: functional, cell-based; conditions: Homo sapiens
How it was run: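 HUVECs plated onto Matrigel beds and treated with DMSO vehicle or compound at 0.1, 1 and 10 µM. Read-out is formation of a capillary-like tubular network, assessed from representative images.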

T47D [8] = experiment: Induction of apoptosis in human T47D cells assessed as increase in early apoptotic cells at 10 uM after 24 hrs using annexin-V FITC and PI staining by flow cytometric analysis relative to control; assay type: functional; how it was run: as §1
T47D [9] = experiment: Induction of apoptosis in human T47D cells assessed as increase in early apoptotic cells at 1 uM after 24 hrs using annexin-V FITC and PI staining by flow cytometric analysis relative to control; assay type: functional; how it was run: as §1
T47D [10] = experiment: Induction of apoptosis in human T47D cells assessed as increase in late apoptotic cells at 50 uM after 24 hrs using annexin-V FITC and PI staining by flow cytometric analysis relative to control; assay type: functional; how it was run: as §1
HUVEC [11] = experiment: Antiangiogenic activity against HUVEC assessed as inhibition of wound-induced migration of cells to non-wounded region; assay type: functional, cell-based; conditions: Homo sapiens
How it was run: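 HUVEC wound-induced migration assay. Migration is quantified by counting the cells that moved beyond the reference line into the non-wounded region.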

T47D [12] = experiment: Induction of apoptosis in human T47D cells assessed as increase in non-viable cells at 1 uM after 24 hrs using annexin-V FITC and PI staining by flow cytometric analysis relative to control; assay type: functional; how it was run: as §1
T47D [13] = experiment: Induction of apoptosis in human T47D cells assessed as increase in non-viable cells at 10 uM after 24 hrs using annexin-V FITC and PI staining by flow cytometric analysis relative to control; assay type: functional; how it was run: as §1
T47D [14] = experiment: Induction of apoptosis in human T47D cells assessed as decrease in viable cells at 1 uM after 24 hrs using annexin-V FITC and PI staining by flow cytometric analysis relative to control; assay type: functional; how it was run: as §1
T47D [15] = experiment: Induction of apoptosis in human T47D cells assessed as increase in non-viable cells at 50 uM after 24 hrs using annexin-V FITC and PI staining by flow cytometric analysis relative to control; assay type: functional; how it was run: as §1
T47D [16] = experiment: Induction of apoptosis in human T47D cells assessed as increase in early apoptotic cells at 50 uM after 24 hrs using annexin-V FITC and PI staining by flow cytometric analysis relative to control; assay type: functional; how it was run: as §1
MCF7 = experiment: Antiproliferative activity against human MCF7 cells assessed as by MTT assay; assay type: functional, cell-based; how it was run: as §2

pIC50 [1]: 5.28
SMILES: O=S(=O)(Nc1cncc(-c2cnc3[nH]ccc3c2)c1)c1ccccc1

pIC50 (T47D [3]): 6.15 | pIC50 (SK-BR-3): 5.43
SMILES: COc1ccc(-c2c[nH]c3ncc(-c4cnc(N)c(NS(=O)(=O)N5CCOCC5)c4)cc23)cc1OC
Activity (T47D [2]): 19.64% | Activity (T47D [4]): 90.61% | Activity (T47D [5]): 4.98% | Activity (T47D [6]): 3.04% | Activity (HUVEC [7]): Dose-dependent effect | Activity (T47D [8]): 1.52% | Activity (T47D [9]): 1.56% | Activity (T47D [10]): 47.5% | Activity (HUVEC [11]): Dose-dependent effect | Activity (T47D [12]): 0.96% | Activity (T47D [13]): 2.86% | Activity (T47D [14]): 94.44% | Activity (T47D [15]): 7.32% | Activity (T47D [16]): 28.24%

pIC50 [1]: 7.57
SMILES: N#Cc1cccc(-c2c[nH]c3ncc(-c4cncc(NS(=O)(=O)c5ccc(F)cc5F)c4)cc23)c1

pIC50 [1]: 6.02
SMILES: CS(=O)(=O)Nc1cccc(-c2c[nH]c3ncc(-c4cncc(NS(=O)(=O)c5ccccc5)c4)cc23)c1

pIC50 [1]: 8.52
SMILES: COc1ccc(-c2c[nH]c3ncc(-c4cnc(N)c(NS(=O)(=O)c5ccc(F)cc5F)c4)cc23)cc1OC

pIC50 [1]: 6.89
SMILES: N#Cc1cccc(-c2c[nH]c3ncc(-c4cnc(N)c(NS(=O)(=O)N5CCOCC5)c4)cc23)c1

pIC50 [1]: 6.21
SMILES: CC(=O)c1c[nH]c2ncc(-c3cncc(NS(=O)(=O)c4ccccc4)c3)cc12

pIC50 [1]: 5.80
SMILES: COc1ccc(-c2c[nH]c3ncc(-c4cccc(NS(=O)(=O)c5ccccc5)c4)cc23)cc1OC

pIC50 [1]: 7.51
SMILES: N#Cc1cccc(-c2c[nH]c3ncc(-c4cncc(NS(=O)(=O)c5ccccc5)c4)cc23)c1

pIC50 (T47D [3]): 5.44 | pIC50 (SK-BR-3): 4.92 | pIC50 (MCF7): 5.17 | pIC50 [1]: 7.92
SMILES: O=S(=O)(Nc1cncc(-c2cnc3[nH]cc(-c4cccnc4)c3c2)c1)c1ccccc1

pIC50 [1]: 6.34
SMILES: COc1ccc(-c2c[nH]c3ncc(-c4cncc(N)c4)cc23)cc1OC

pIC50 [1]: 6.14
SMILES: CC(=O)c1c[nH]c2ncc(-c3cnc(N)c(NS(=O)(=O)N4CCOCC4)c3)cc12

pIC50 (T47D [3]): 5.07 | pIC50 (SK-BR-3): 4.66 | pIC50 [1]: 7.92
SMILES: COc1ccc(-c2c[nH]c3ncc(-c4cncc(NS(=O)(=O)c5ccccc5)c4)cc23)cc1OC
